Test results published in publication PMC3594512 (Bioorganic & medicinal chemistry, 2013).
“Also recorded” adds a separate entry of the source.

Experiments:
[1] = system: F-H69 (fluorescein-labeled Ψm^3ΨΨ); assay: Quantum dot; format: binding, E. coli; conditions: Qdot analysis; 1 nM F-H69, 1 nM Qdot 655, 16 h at 4 °C
Outline: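 F-H69 was pre-incubated 1 h at 4 °C with anti-fluorescein Qdot 655, then with beads 16 h at 4 °C. Washes: PBS, SuperBlock, then 0.005% TX-100. Per-bead Qdot (em 655 nm) and fluorescein (em 521 nm) pixel intensities (1–255) taken at predefined exposures. Peptide-free beads served as control.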

F-TAR RNA = assay: TentaGel bead fluorescence assay with F-TAR RNA; format: binding; conditions: peptide on TentaGel beads, fluorescence microscopy
[2] = system: F-18S RNA (human A-site rRNA); assay: TentaGel bead fluorescence assay with F-18S RNA; format: binding; conditions: peptide on TentaGel beads; fluorescence microscopy
Outline: (§1)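 Peptide beads were washed free of DMF, blocked 3 h in SuperBlock (PBS, 0.05% Tween-20) and rinsed with water. About 10–12 beads were shaken with fluorescent probe for 24 h at 4 °C, with fresh probe added for repeated cycles. Beads were then water-washed and viewed by fluorescence microscopy. Peptide-free beads set background. Labelled RNAs were gel-purified (20% denaturing PAGE), stored in 10 mM HEPES pH 7.4 and renatured.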

[3] = TentaGel bead control with free fluorescein; format: binding; conditions: peptide on TentaGel beads; fluorescence microscopy
Outline: as §1

H69 RNA = conditions: relative to NQVANHQ-NH2 (1:1), ref [15b]; cited from earlier work
human H69 = conditions: relative to NQVANHQ-NH2; due to non-specific binding, ref [15b]; cited from earlier work

## NQVANHQ
[1]
  bead intensity compared with STYTSVS beads: higher than STYTSVS beads
F-TAR RNA
  on-bead interaction with F-TAR RNA: did not show any interaction; also recorded: do not show any fluorescence
[2]
  on-bead interaction with F-18S RNA: did not show any interaction; also recorded: do not show any fluorescence
[3]
  on-bead interaction with free fluorescein: do not show any fluorescence

## STYTSVS
F-TAR RNA
  on-bead interaction with F-TAR RNA: with the exception those containing STYTSVS and F-TAR RNA
F-TAR RNA; listed as STYSTVS
  on-bead interaction with F-TAR RNA: showed interaction
[2]
  on-bead interaction with F-18S RNA: do not show any fluorescence
[3]
  on-bead interaction with free fluorescein: do not show any fluorescence

## neomycin
H69 RNA
  stoichiometry with H69: higher stoichiometries
Human H69
  selectivity with human H69: lower selectivity with human H69
